Results published in ChEMBL document CHEMBL1641453, “Synthesis and evaluation of β-carboline derivatives as potential monoamine oxidase inhibitors” (Bioorg Med Chem, 2011).

Legend:
[1] = biological target: T1, Amine oxidase [flavin-containing] B (Homo sapiens, UniProt P27338); test: (§1) Inhibition of human recombinant MAO-B expressed in baculovirus-infected insect cells at 1 uM after 1 hr by two-step bioluminescent assay; conditions: 1 h, 1 µM
T1 sequence (P27338 whole entry): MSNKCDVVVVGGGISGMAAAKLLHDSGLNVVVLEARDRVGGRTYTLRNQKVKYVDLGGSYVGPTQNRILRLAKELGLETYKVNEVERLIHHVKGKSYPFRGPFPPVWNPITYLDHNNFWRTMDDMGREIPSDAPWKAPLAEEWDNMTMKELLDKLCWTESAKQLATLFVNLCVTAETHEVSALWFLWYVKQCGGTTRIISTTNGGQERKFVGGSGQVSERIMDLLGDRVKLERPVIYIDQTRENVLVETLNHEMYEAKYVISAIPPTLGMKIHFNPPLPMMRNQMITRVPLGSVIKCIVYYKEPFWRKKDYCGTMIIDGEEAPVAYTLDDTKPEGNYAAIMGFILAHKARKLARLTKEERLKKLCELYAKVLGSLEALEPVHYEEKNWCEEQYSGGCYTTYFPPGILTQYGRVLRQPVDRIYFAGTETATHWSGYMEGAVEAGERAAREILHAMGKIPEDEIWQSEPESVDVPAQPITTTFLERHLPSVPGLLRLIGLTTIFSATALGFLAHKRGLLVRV
Summary of the method: (§2)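 Recombinant human MAO-B from baculovirus-infected insect cell microsomes (0.5 U/mg final) preincubated 2 min 30 s with compound, then luminogenic substrate at 15 µM final, 1 h at 37 °C. Luciferin detection reagent stops the reaction and luminescence is read after 20 min. Hepes 100 mM pH 7.5, 5% glycerol, 12.5% DMSO. Tested in triplicate; % inhibition from signal relative to no-compound control.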

[2] = biological target: T2, Amine oxidase [flavin-containing] A (Homo sapiens, UniProt P21397); test: Inhibition of human recombinant MAO-A expressed in baculovirus-infected insect cells after 1 hr by two-step bioluminescent assay
T2 sequence (P21397 whole entry): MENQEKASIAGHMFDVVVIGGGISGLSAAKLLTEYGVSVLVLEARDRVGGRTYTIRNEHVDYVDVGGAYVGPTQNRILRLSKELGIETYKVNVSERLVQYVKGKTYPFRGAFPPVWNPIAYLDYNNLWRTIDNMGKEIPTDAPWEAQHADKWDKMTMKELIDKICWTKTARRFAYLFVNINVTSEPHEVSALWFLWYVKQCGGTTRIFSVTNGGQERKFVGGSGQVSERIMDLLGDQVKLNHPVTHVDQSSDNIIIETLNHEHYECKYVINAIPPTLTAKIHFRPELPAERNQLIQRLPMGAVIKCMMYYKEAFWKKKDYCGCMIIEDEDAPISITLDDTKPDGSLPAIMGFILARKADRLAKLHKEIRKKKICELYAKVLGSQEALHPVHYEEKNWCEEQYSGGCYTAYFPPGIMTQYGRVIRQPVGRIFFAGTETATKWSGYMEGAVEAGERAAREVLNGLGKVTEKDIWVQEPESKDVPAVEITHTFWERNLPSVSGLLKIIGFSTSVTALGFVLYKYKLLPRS

[3] = biological target: T3, MAO-B (amine oxidase [flavin-containing] B) (Homo sapiens, UniProt P27338); test: as §1; summary of the method: as §2
T3 sequence (P27338 whole entry): T1 sequence (P27338 whole entry)

[4] = biological target: T1, Amine oxidase [flavin-containing] B; test: Inhibition of human recombinant MAO-B expressed in baculovirus-infected insect cells after 1 hr by two-step bioluminescent assay
Summary of the method: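 Recombinant human MAO-B microsomes from baculovirus-infected insect cells, 0.5 U/mg final. Enzyme preincubated with compound 2 min 30 s at 37 °C, then luminogenic luciferin-derivative substrate added (15 µM final). Luciferin detection reagent stops the reaction; luminescence read 20 min later. Buffer 100 mM Hepes pH 7.5 with 5% glycerol, DMSO 12.5% final. Screened at 10 and 1 µM in triplicate; IC50 from sigmoidal fit.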

| inhibition (INH) [1] | Ki [2] | Structure (SMILES) | inhibition at 1 h, 1 µM [3] | Ki [4] |
| --- | --- | --- | --- | --- |
| Not Active | 500 nM | Cc1nccc2c1[nH]c1cc(OCc3ccccn3)ccc12 | – | – |
| Not Active | 28.4 nM | Cc1nccc2c1[nH]c1cc(OCCO)ccc12 | – | – |
| – | 12.6 nM | Cc1nccc2c1[nH]c1cc(OCc3ccccc3)ccc12 | 42% | – |
| – | – | COc1ccc2c(c1)[nH]c1c(C)nccc12 [HARMINE] | – | 121000 nM |
| Not Active | 24.9 nM | Cc1nccc2c1[nH]c1cc(OCc3cccnc3)ccc12 | – | – |
| – | 5 nM | Cc1nccc2c1[nH]c1cc(OCCc3ccccc3)ccc12 | 39% | – |
| Not Active | 100 nM | Cc1nccc2c1[nH]c1cc(OCc3ccc4ccccc4c3)ccc12 | – | – |
| Not Active | 256 nM | Cc1nccc2c1[nH]c1cc(OCCN3CCOCC3)ccc12 | – | – |
| Not Active | 1020 nM | Cc1nccc2c1[nH]c1cc(OCCN(C)C)ccc12 | – | – |
| Not Active | 684 nM | Cc1nccc2c1[nH]c1cc(OCCCN(C)C)ccc12 | – | – |
| Not Active | 35.4 nM | Cc1nccc2c1[nH]c1cc(OCc3ccncc3)ccc12 | – | – |

| Structure (SMILES) | inhibition (INH) [1] | Ki [2] | inhibition at 1 h, 1 µM [3] | Ki [4] |
| --- | --- | --- | --- | --- |
| COCCOc1ccc2c(c1)[nH]c1c(C)nccc12 | Not Active | 29.5 nM | – | – |
| Cc1nccc2c1[nH]c1cc(OCCCC(F)(F)F)ccc12 | – | 3.6 nM | 24% | – |
| Cc1nccc2c1[nH]c1cc(OCC(C)C)ccc12 | – | 3.9 nM | 14% | – |
| Cc1nccc2c1[nH]c1cc(OCC3CCCCC3)ccc12 | – | 4.3 nM | – | 222 nM |
| C=CCOc1ccc2c(c1)[nH]c1c(C)nccc12 | Not Active | 5 nM | – | – |
